Here are results for eleven compounds from ChEMBL document CHEMBL5325481, “Examination of the Impact of Triazole Position within Linkers on Solubility and Lipophilicity of a CDK9 Degrader Series” (ACS Med Chem Lett, 2023).

≈ marks a conversion by molar mass, not a printed value. Some results are limits rather than exact numbers.

Series [1] in a line: Aqueous solubility of the compound. It is filed as physicochemical.
Series [2] is described as follows: Lipophilicity, logK of compound at pH 7.7 in presence of 80% acetonitrile by HPLC analysis. Conditions: buffer. It is filed as physicochemical.
In series [3] the test system is MV4-11. Kind of series: Antiproliferative activity against human MV4-11 cells assessed as inhibition of cell growth measured after 48 hrs in presence of human serum by MTS assay. Type of series: functional. Put shortly: (§1)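 MV4-11 AML cells exposed to compound, with growth medium supplemented with either human serum or fetal bovine serum. Cytotoxicity IC50 was determined in each serum condition. The serum shift is the change in activity between human serum and fetal bovine serum.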

Series [4] has as its system MV4-11. Kind of series: Antiproliferative activity against human MV4-11 cells assessed as fold decrease in cell growth measured after 48 hrs in presence of human serum by MTS assay. It is filed as functional. Put shortly: as §1
For orientation: Formazan colour is commonly taken as a measure of viable cells.

The test system of series [5] is MV4-11. The series is described as follows: Antiproliferative activity against human MV4-11 cells assessed as inhibition of cell growth measured after 48 hrs by MTS assay. The following applies: MV4-11, 48 h. Type of series: functional, cell-based.
Series [6] deals with T1, Protein cereblon/Cyclin-dependent kinase 9 (Homo sapiens, UniProt P50750+Q96SW2). Kind of series: PROTAC activity at CRBN/CDK9 in human MOLM-13 cells assessed as induction of CDK9 degradation incubated for 6 hrs by Western blot analysis. In general terms: Immunoblotting shows a protein as a band on a membrane.
Target sequence in this assay (P50750 whole entry): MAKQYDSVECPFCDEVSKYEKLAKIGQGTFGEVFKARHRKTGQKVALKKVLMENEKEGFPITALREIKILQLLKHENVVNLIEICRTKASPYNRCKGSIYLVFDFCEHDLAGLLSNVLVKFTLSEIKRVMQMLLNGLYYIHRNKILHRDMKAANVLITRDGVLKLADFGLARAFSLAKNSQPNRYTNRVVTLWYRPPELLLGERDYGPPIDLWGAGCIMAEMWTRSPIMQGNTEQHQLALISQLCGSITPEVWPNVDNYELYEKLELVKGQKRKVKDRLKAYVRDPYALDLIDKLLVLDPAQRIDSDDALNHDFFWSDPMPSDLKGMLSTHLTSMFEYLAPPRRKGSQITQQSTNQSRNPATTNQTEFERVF
Target sequence in this assay (Q96SW2 whole entry): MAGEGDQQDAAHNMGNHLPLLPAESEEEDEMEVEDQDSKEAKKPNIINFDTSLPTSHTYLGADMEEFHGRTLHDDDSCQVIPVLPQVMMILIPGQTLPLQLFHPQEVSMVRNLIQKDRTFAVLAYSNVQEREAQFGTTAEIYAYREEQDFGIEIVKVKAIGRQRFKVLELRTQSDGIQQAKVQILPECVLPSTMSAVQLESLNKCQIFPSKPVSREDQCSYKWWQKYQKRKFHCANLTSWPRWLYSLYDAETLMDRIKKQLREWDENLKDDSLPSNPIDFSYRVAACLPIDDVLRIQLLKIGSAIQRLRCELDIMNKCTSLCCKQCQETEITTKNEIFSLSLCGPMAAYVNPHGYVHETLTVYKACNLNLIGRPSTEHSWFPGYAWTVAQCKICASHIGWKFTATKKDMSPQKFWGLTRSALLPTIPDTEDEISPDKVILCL
In series [7] the test system is MV4-11. Kind of series: Antiproliferative activity against human MV4-11 cells assessed as inhibition of cell growth measured after 48 hrs in presence of fetal bovine serum by MTS assay. Type of series: functional. Put shortly:
as §1

For series [8], the target named is T1, Protein cereblon/Cyclin-dependent kinase 9. The series is described as follows: PROTAC activity at CRBN/CDK9 in human MOLM-13 cells assessed as induction of CDK9 degradation by measuring maximal efficacy at 0.01 to 5 uM incubated for 6 hrs by Western blot analysis relative to control. Conditions: dose 0.01-5 µM.
Target sequence in this assay (P50750 whole entry, looked up): as the sequence (P50750 whole entry) above
Target sequence in this assay (Q96SW2 whole entry, looked up): as the sequence (Q96SW2 whole entry) above
The nature of series [9]: Kinetic solubility of the compound at pH 7.4 incubated for 1.5 hrs under shaking condition by UV plate reader analysis. Type of series: physicochemical. Conditions: buffer, read-out: Kinetic_solubility.

By solubility is commonly meant how much of the substance goes into solution per volume. Read a high solubility as a readily soluble substance. The term DC50 denotes the concentration at which degradation of the target reaches its halfway point. One may read the Emax as the size of the effect at its maximum, as opposed to the concentration needed. Turning to `O=C1CCC(N2C(=O)c3cccc(OCCCCCCCCn4cc(CCN5CCC(NC(=O)c6n[nH]cc6NC(=O)c6c(Cl)cccc6Cl)CC5)nn4)c3C2=O)C(=O)N1` (configuration not stated), the solubility in [1] was found to be 5.65 µM (≈ 4.87 µg/mL). In addition, the “log K” value in series [2] turned out to be 0.146. For the same compound, the results for the EC in the series with MV4-11 [3] and in the series with MV4-11 [7] were 881.9 nM and 46.9 nM, respectively. Moreover, the “fold change (FC)” value in the series on MV4-11 [4] is 20. Further, the IC50 is 50 nM in the series with MV4-11 [5] (read-out: IC50) and 50.1 nM in the series with MV4-11 [5] (read-out: pIC50 (converted)). In series [6], the 50% degradation concentration (DC50) was 60 nM. For the same compound, in series [8], the Emax came to 88.3%. For the same compound, in series [9], the solubility kinetic at 1.5 h is 5.65 µM (≈ 4.87 µg/mL).
Turning to `O=C1CCC(N2C(=O)c3cccc(OCCCCn4cc(CCCCCN5CCC(NC(=O)c6n[nH]cc6NC(=O)c6c(Cl)cccc6Cl)CC5)nn4)c3C2=O)C(=O)N1` (configuration not stated), the “log K” value in [2] was determined as 0.106. For the same compound, the IC50 in the series on MV4-11 [5] (read-out: IC50) is 190 nM; in the series with MV4-11 [5] (read-out: pIC50 (converted)), 200 nM. Moreover, the DC50 in series [6] was found to be 400 nM. Further, the maximal effect (Emax) in series [8] amounted to 58.6%. The solubility kinetic at 1.5 h in series [9] was 31.3 µM (≈ 26.5 µg/mL).
For the compound `O=C1CCC(N2C(=O)c3cccc(OCCCCCn4cc(CCCCCN5CCC(NC(=O)c6n[nH]cc6NC(=O)c6c(Cl)cccc6Cl)CC5)nn4)c3C2=O)C(=O)N1` (configuration not stated), the solubility in series [1] was determined as 13.2 µM (≈ 11.4 µg/mL). Also, in series [2], the “log K” value is reported as 0.112. In addition, the results for the IC50 with MV4-11 [5] (read-out: IC50) and in the series with MV4-11 [5] (read-out: pIC50 (converted)) were 130 nM and 126 nM, respectively. Further, in series [6], the half-maximal degradation concentration (DC50) turned out to be 950 nM. The Emax in [8] worked out at 68.5%. Further, the solubility kinetic at 1.5 h in series [9] came out at 13.2 µM (≈ 11.4 µg/mL).
Take `O=C1CCC(N2C(=O)c3cccc(OCCCCCCCn4cc(CCCCCCCN5CCC(NC(=O)c6n[nH]cc6NC(=O)c6c(Cl)cccc6Cl)CC5)nn4)c3C2=O)C(=O)N1` (configuration not stated): the “log K” value in [2] came to 0.176. Further, the IC50 with MV4-11 [5] (read-out: IC50) was 60 nM; in the series on MV4-11 [5] (read-out: pIC50 (converted)), 63.1 nM. Besides, the 50% degradation concentration (DC50) in series [6] amounted to 60 nM. For the same compound, in [8], the maximal response (Emax) stood at 78%. The solubility kinetic at 1.5 h in series [9] was 4.7 µM (≈ 4.31 µg/mL).
For the compound `O=C1CCC(N2C(=O)c3cccc(OCCCCn4cc(CCCCCCCCCCN5CCC(NC(=O)c6n[nH]cc6NC(=O)c6c(Cl)cccc6Cl)CC5)nn4)c3C2=O)C(=O)N1` (configuration not stated), the “log K” value in series [2] was 0.197. Besides, the EC in the series on MV4-11 [3] turned out to be 28.6 nM; in the series on MV4-11 [7], 8.8 nM. The “fold change (FC)” value with MV4-11 [4] stood at 3. Besides, the IC50 was 10 nM in the series on MV4-11 [5] (read-out: IC50) and 7.94 nM in the series on MV4-11 [5] (read-out: pIC50 (converted)). In addition, the 50% degradation concentration (DC50) in series [6] was 40 nM. Also, the Emax in series [8] came out at 88.6%. Also, the solubility kinetic at 1.5 h in [9] stood at 3.42 µM (≈ 3.14 µg/mL).
In series [1], `O=C1CCC(N2C(=O)c3cccc(OCCCCn4cc(CCCCN5CCC(NC(=O)c6n[nH]cc6NC(=O)c6c(Cl)cccc6Cl)CC5)nn4)c3C2=O)C(=O)N1` (configuration not stated) displayed a solubility not below 40 µM. Further, the “log K” value in series [2] came to 0.084. Also, the EC in the series with MV4-11 [3] is 69.3 nM; in the series on MV4-11 [7], 190.1 nM. The “fold change (FC)” value with MV4-11 [4] is reported as 3. Besides, the IC50 in the series with MV4-11 [5] (read-out: IC50) is 190 nM; with MV4-11 [5] (read-out: pIC50 (converted)), 200 nM. Also, in series [6], the DC50 was 70 nM. Besides, the Emax in [8] turned out to be 79.1%. Besides, in [9], the solubility kinetic at 1.5 h is 40.9 µM (≈ 34.1 µg/mL).
For the compound `O=C1CCC(N2C(=O)c3cccc(OCCCCn4cc(CCCCCCN5CCC(NC(=O)c6n[nH]cc6NC(=O)c6c(Cl)cccc6Cl)CC5)nn4)c3C2=O)C(=O)N1` (configuration not stated), in series [1], the solubility stood at 12.9 µM (≈ 11.1 µg/mL). Besides, the “log K” value in series [2] came out at 0.116. Further, the figures for the IC50 in the series with MV4-11 [5] (read-out: IC50) and with MV4-11 [5] (read-out: pIC50 (converted)) were 70 nM and 79.4 nM, respectively. Besides, in series [6], the DC50 is 100 nM. Besides, the Emax in [8] came out at 75.3%. Further, in [9], the solubility kinetic at 1.5 h was 12.9 µM (≈ 11.1 µg/mL).
`O=C1CCC(N2C(=O)c3cccc(OCCCCCn4cc(CCCCN5CCC(NC(=O)c6n[nH]cc6NC(=O)c6c(Cl)cccc6Cl)CC5)nn4)c3C2=O)C(=O)N1` (configuration not stated): the “log K” value in series [2] is 0.1. Further, the values for the IC50 in the series on MV4-11 [5] (read-out: IC50) and with MV4-11 [5] (read-out: pIC50 (converted)) were 240 nM and 251 nM, respectively. In addition, the DC50 in series [6] came to 130 nM. Moreover, the Emax in series [8] worked out at 67.5%. The solubility kinetic at 1.5 h in [9] stood at 12.4 µM (≈ 10.5 µg/mL).
With `O=C1CCC(N2C(=O)c3cccc(OCCCCCCCn4cc(CCCCCN5CCC(NC(=O)c6n[nH]cc6NC(=O)c6c(Cl)cccc6Cl)CC5)nn4)c3C2=O)C(=O)N1` (configuration not stated), in series [2], the “log K” value turned out to be 0.14. In addition, the IC50 in the series with MV4-11 [5] (read-out: IC50) was 50 nM; in the series with MV4-11 [5] (read-out: pIC50 (converted)), 50.1 nM. In series [6], the DC50 was 100 nM. The Emax in [8] turned out to be 70.1%. Besides, the solubility kinetic at 1.5 h in series [9] stood at 5.46 µM (≈ 4.86 µg/mL).
As for `O=C(NC1CCNCC1)c1n[nH]cc1NC(=O)c1c(Cl)cccc1Cl` [AT-7519], the “log K” value in series [2] came out at 0.134. Moreover, the IC50 with MV4-11 [5] (read-out: IC50) is 120 nM; in the series with MV4-11 [5] (read-out: pIC50 (converted)) it was 126 nM. In addition, the solubility kinetic at 1.5 h in series [9] was 512 µM (≈ 196 µg/mL).
Regarding `O=C1CCC(N2C(=O)c3cccc(OCCCCCCCCn4cc(CCCCCCN5CCC(NC(=O)c6n[nH]cc6NC(=O)c6c(Cl)cccc6Cl)CC5)nn4)c3C2=O)C(=O)N1` (configuration not stated), the “log K” value in series [2] is reported as 0.184. Moreover, the IC50 with MV4-11 [5] (read-out: IC50) was 70 nM; in the series on MV4-11 [5] (read-out: pIC50 (converted)), 79.4 nM. In addition, in series [6], the 50% degradation concentration (DC50) is 70 nM. Besides, the Emax in series [8] turned out to be 86.2%. In addition, the solubility kinetic at 1.5 h in series [9] amounted to 2.38 µM (≈ 2.18 µg/mL).
